TRPC4 PAM = allosterically enhances the mouse TRPC4 cation channel; HEK293 TRPC4beta/mu-opioid, DAMGO EC20, Fluo-4 Ca2+ flux; active compounds read high; B-score at 10 µM; actives 0.42% (n = 310,000); AID 2227;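 active = B-score of calcium response area above 5 SD of library B-scores, with initial fluorescence ratio within 5 SD of library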
Target sequence (Q9QUQ5 whole entry, looked up): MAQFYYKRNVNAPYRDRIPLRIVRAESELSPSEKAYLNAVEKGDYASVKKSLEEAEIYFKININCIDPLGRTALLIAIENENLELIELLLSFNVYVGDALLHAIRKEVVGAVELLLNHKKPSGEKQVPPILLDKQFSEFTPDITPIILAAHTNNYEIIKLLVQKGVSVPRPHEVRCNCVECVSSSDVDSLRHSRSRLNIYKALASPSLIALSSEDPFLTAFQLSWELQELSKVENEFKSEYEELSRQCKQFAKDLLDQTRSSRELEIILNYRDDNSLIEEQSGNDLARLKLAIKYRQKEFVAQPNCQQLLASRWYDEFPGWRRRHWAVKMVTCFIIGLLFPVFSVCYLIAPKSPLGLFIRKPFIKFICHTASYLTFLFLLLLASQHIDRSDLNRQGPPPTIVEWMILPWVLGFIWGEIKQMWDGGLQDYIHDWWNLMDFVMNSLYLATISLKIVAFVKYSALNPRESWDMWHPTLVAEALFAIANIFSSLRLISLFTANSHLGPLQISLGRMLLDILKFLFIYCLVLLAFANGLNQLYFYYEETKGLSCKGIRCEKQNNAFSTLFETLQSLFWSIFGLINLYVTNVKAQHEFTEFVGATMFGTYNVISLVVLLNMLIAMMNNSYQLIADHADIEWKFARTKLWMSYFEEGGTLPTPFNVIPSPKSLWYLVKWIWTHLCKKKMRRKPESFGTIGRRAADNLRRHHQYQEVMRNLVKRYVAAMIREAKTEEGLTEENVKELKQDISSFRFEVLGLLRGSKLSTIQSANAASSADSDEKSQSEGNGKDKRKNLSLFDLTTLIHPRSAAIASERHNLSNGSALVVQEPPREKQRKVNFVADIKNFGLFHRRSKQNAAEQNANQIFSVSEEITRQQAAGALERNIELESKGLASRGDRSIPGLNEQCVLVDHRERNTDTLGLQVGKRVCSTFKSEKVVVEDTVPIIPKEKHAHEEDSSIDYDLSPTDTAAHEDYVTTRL
TRPC6 inhibitor = mouse TRPC6 channel inhibition; Q61143; HEK293-TRPC6, membrane potential dye, ACh-evoked depolarization; active compounds read low; B-score at 10 µM; actives 1.1% (n = 310,000);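 active = B-score under library mean minus 3 SD, initial fluorescence not abnormally high, positive integrated signal ratio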;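 note: B-score derived from integrated fluorescence ratio over the kinetic read; more negative B-score means stronger inhibition of depolarization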
TRPC6 act = activators of mouse TRPC6 channel; Q61143; HEK293-TRPC6 membrane potential dye fluorescence; active compounds read high; B-score at 10 µM; actives 0.13% (n = 310,000); AID 2550;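 active = B-score of the integrated fluorescence ratio above library mean plus 3 SD, and starting fluorescence ratio within library mean plus 5 SD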;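 note: higher score means more depolarization so channel activation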
TRPC4 agonist = TRPC4 (mouse) channel activation; Q9QUQ5; HEK293 TRPC4beta/mu-opioid, Fluo4 calcium fluorescence; active compounds read high; B-score at 10 µM; actives 0.49% (n = 310,000); AID 2237;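 active = B-score above 5 SD of library B-scores, and initial fluorescence ratio not above library mean plus 5 SD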;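 note: positive B-score marks a calcium rise read as TRPC4 activation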
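Technique: kinetic Fluo4 calcium fluorescence; Test system: TRPC4beta and mu-opioid receptor HEK293 stable cells; Measure: B-scored integrated calcium fluorescence ratio; Benchmarks: low control buffer alone, high control maximal DAMGO; Schedule: 45 min room-temperature Fluo4 loading, 110 s read.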
TRPC4 inh = blocks the mouse TRPC4 cation channel; B-score at 10 µM; Q9QUQ5; HEK293 TRPC4beta/mu-opioid, DAMGO-evoked Fluo4 calcium flux; active compounds read low; actives 0.39% (n = 300,000);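 active = B-score over 3 SD under the library average, no early fluorescence shift, positive overall ratio signal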
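System: stable TRPC4beta/mu-opioid receptor HEK293 cells; Dosing: single-point compound dosing; Measured by: Fluo4 Ca2+ flux fluorescence; Read-out basis: per-well B score of integrated baseline-normalized Fluo4 ratio.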
Of the large screens only hits and unclear results are named; the others gave an inactive call. The list is not random: actives were taken first. Their share in the collection is about 2.3%.

COc1cc(NC(=O)c2cc(CC(C)C)on2)c(OC)cc1Cl	TRPC4 PAM 10
Cc1ccc(C)c(COc2coc(CN3CCN(C(=O)c4ccco4)CC3)cc2=O)c1	none
Cn1c(=O)c2c(SCC(=O)Nc3nccs3)nc(C3CC3)nc2n(C)c1=O	none
COc1ccc2nc(/N=C(\N)NC(=O)C(C)(C)C)nc(C)c2c1	none
Cc1ccccc1-c1nc(CN2CCC(C(=O)NCc3ccco3)CC2)c(C)o1	none
O=c1c2ccc(Cl)cc2nc(-c2cccc(C(F)(F)F)c2)n1O	TRPC4 agonist 51
Cc1ccc(C(=O)NC(=S)NNC(=O)c2ccccc2)cc1	TRPC4 agonist 90
CC(C)C(NS(=O)(=O)c1ccccc1)C(=O)OCc1cc([N+](=O)[O-])cc2c1OCOC2 (stereo not drawn)	none
Cc1ccccc1CN1CCCC(C(=O)Nc2ccccc2Oc2cccnc2)C1 (stereo not drawn)	TRPC4 inh -7
C/C(=N\NC(=O)C1CC1)c1ccc(OC(F)F)cc1	none
CN(CCc1ccccn1)C(=O)CC1C(=O)NCCN1Cc1ccccc1C(F)(F)F (stereo not drawn)	TRPC4 agonist 131
CN1CCN(c2ccc(S(=O)(=O)N3CCCCC3)cc2NC(=O)c2ccc(C#N)cc2)CC1	TRPC4 PAM 11
CNC(=S)N(CCc1c(C)[nH]c2ccc(Cl)cc12)Cc1cccnc1	none
CCCN(CCC)CCCNC(=S)Nc1ccc2nc(N3CCN(C)CC3)cc(C)c2c1	TRPC4 PAM 13
Cc1cc(=O)oc2c(C)c(OCC(=O)NCCCN3CCOCC3)ccc12	none
Cc1cc(NS(=O)(=O)c2ccc(NC(=O)COc3ccc(Cl)c(C)c3)cc2)no1	TRPC4 inh -6
CCOC(=O)C1=C(C)N(C)C(=S)NC1c1ccccc1Cl (stereo not drawn)	none
COCCC(=O)N1CCC(n2nccc2NC(=O)c2ccccc2C)CC1	none
COc1ccc(C(=O)C2CCCN(Cc3cc(C)c(O)c(C)c3)C2)c(OC)c1 (stereo not drawn)	none
O=C(N/N=C/c1cn(-c2cccs2)nc1-c1ccccc1)c1ccccc1Br	TRPC4 PAM 14
Cc1ccc(NC2(C#N)C(=O)Nc3ccccc32)cc1C (stereo not drawn)	none
CC1(C)NC(=O)N(CCOCCOc2ccc3ccccc3c2Br)C1=O	TRPC4 PAM 13
CCOC(=O)C1(CC2CCCCO2)CCN(Cc2c(C)cc(C)cc2-n2cccn2)CC1 (stereo not drawn)	TRPC4 agonist 106
O=C(NCCCN1CCOCC1)c1ccc(NC(=O)C2COc3ccccc3O2)cc1 (stereo not drawn)	TRPC4 agonist 78, TRPC4 inh -6
COc1ccc(N(C(=O)CNC(=O)c2ccco2)C(C(=O)NC2CCCCC2)c2cccnc2)cc1 (stereo not drawn)	none
CC(C)CCNCC(=O)NC(c1ccccc1)c1ccccc1	none
Cc1oc(-c2ccccc2Cl)nc1CS(=O)CC(=O)NCCCN1CC(C)CC(C)C1 (stereo not drawn)	TRPC4 agonist 95
CC(Nc1nc(N2CCNCC2)nc2ccccc12)c1ccccc1 (stereo not drawn)	TRPC4 agonist 103
COC(=O)c1sccc1NC(=O)c1ccc(C#N)cc1	TRPC6 inhibitor -5.03
CCN(CC)S(=O)(=O)c1ccc(C)c(NC(=O)COC(=O)[C@@H]2CCCN2C(=O)c2cccs2)c1	none
CN(C)c1ccc(/C=C/C(=O)c2cccc(Br)c2)cc1	TRPC4 PAM 18, TRPC4 agonist 99
c1ccc2c(N3CCCCC3)nc(N3CCOCC3)nc2c1	TRPC4 inh -9
N#Cc1c(NCCCO)nc(NCc2ccccc2)c2c1CCN(Cc1ccccc1)C2	none
Cc1ccc(-n2nc(C)cc2Nc2ncc(Cl)cc2Cl)cc1	none
CCc1ccc(-c2nc(CN3CCC(C(=O)NCc4ccccc4OC)CC3)c(C)o2)cc1	none
O=C(C1CC1)N1CCc2cc(Br)cc(S(=O)(=O)NCCCN3CCCC3)c21	TRPC4 agonist 60
CCc1cc(C(=O)NCCN(C)C)cs1	TRPC4 agonist 78
CN1CCN(CC(=O)N2c3ccccc3C(=O)Nc3cccnc32)CC1	TRPC6 inhibitor -6
Cc1cc(N2CCN(C)CC2)nc2ccc(NC(=S)NC3CC3)cc12	none
CCN1CCN(c2ccc(S(=O)(=O)N3CCCCC3)cc2NC(=O)Cc2ccc(Cl)c(Cl)c2)CC1	TRPC4 agonist 43
COc1ccc(C(CNC(=O)/C=C/c2c(Cl)nc3ccccn23)N(C)C)cc1 (stereo not drawn)	TRPC4 agonist 249
CCN(CC)CCNC(=O)CNC(=O)c1nn(-c2ccc(OC)c(OC)c2)c(=O)c2ccccc12	none
O=C(Nc1ccc(F)c(Cl)c1)C1CC2CCC1C2 (stereo not drawn)	none
Cc1ccc(OCC(=O)N2CC(C)OC(C)C2)c([N+](=O)[O-])n1 (stereo not drawn)	none
CCOC(=O)C1(Cc2ccccc2)CCN(Cc2cccn2-c2nccs2)CC1	TRPC4 agonist 46
COc1ccc(C(=O)NCCc2nnc3ccc(SCC(=O)N4CCOCC4)nn23)cc1	none
O=C(Nc1ccccc1)C1=C[C@H](c2ccc(C(F)(F)F)cc2)C[C@H](OCc2ccc(CO)cc2)O1	none
Cc1nc2ccccc2c2oc(C(=O)NCCCN3CC(C)CC(C)C3)cc12 (stereo not drawn)	TRPC4 agonist 83
CCOC(=O)c1ccc(Cl)c(S(=O)(=O)N2CCCC2)c1	none
O=c1[nH]c(C2CCN(S(=O)(=O)c3ccccc3)CC2)nc2c1nnn2Cc1c(F)cccc1Cl	none
CN(C)S(=O)(=O)N1CCC(n2nccc2NC(=O)CCCc2ccccc2)CC1	none
O=c1[nH]ncc(N2CCN(C(c3ccccc3)c3ccccc3)CC2)c1Cl	TRPC4 inh -9
CC(COc1ccccc1)N1CCC(CO)(CCc2ccccc2)CC1 (stereo not drawn)	TRPC4 agonist 51
Cc1cccc(OCC(=O)NC(=S)NNC(=O)c2ccncc2)c1	none
CCCCCCCCCC(=O)N[C@H](CN1CCOCC1)[C@H](O)c1ccccc1	none
CC(Oc1ccc(Br)cc1Cl)C(=O)Nc1ccncc1 (stereo not drawn)	none
CCSC1=N/C(=C\c2ccc(OC)cc2)C(=O)N1	TRPC4 PAM 86
C1CCN(c2nc(N3CCCC3)nc(N3CCNCC3)n2)C1	TRPC4 PAM 16
Cc1ccc(NC(=O)CSc2nc3[nH]ncc3c(=O)[nH]2)cc1Cl	none
Cc1cc(Cl)cc(C)c1OCCCCCn1ccnc1	TRPC4 agonist 86
COc1ccc(N/C(C)=C2/C(=O)C(=O)N(CCO)C2c2ccc(Br)cc2)cc1 (stereo not drawn)	TRPC4 PAM 43, TRPC4 agonist 123
Cc1ccc(/C=C2/NC(=O)N(c3ccccc3)C2=O)o1	none
CN(C)CCCN(C(=O)c1ccc(S(=O)(=O)N(C)C2CCCCC2)cc1)c1nc2ccc(F)cc2s1	TRPC4 agonist 140
Fc1ccc(CNCCC(Cc2ccccc2)c2ccco2)cc1 (stereo not drawn)	none
CCN1C(=O)C(=O)N(CC(=O)c2[nH]c(C)c(C(C)=O)c2C)C1=O	none
COC(=O)c1ccc(CN2CCCC(C(=O)Nc3ccc(-c4ccn[nH]4)cc3)C2)cc1 (stereo not drawn)	TRPC4 agonist 50
Cc1[nH]c2ccccc2c1/C=N/NC(=O)c1cccc([N+](=O)[O-])c1	none
CCOC(=O)c1c(CSC(=N)N)n(-c2ccccc2)c2cc(Br)c(OC(C)=O)cc12	TRPC4 PAM 14
OCC(Cc1ccccc1)NCc1ccccc1C(F)(F)F (stereo not drawn)	TRPC4 inh -6
